Results on 1 substance are retold here after PMC6601336 (ACS chemical biology, 2019).

One data set deals with T1, LasR A127W (Pseudomonas aeruginosa, UniProt P25084, A127W).
T1 sequence (P25084 1-239 A127W): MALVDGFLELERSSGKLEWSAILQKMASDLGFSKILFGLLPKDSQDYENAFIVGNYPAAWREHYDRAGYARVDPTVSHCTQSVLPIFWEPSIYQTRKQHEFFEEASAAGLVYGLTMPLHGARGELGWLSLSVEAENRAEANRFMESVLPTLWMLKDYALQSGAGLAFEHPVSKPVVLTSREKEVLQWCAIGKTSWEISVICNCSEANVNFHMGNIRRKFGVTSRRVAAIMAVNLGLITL
In words: E. coli lasB-lux reporter assay, LasR A127W. It is filed as cell-based. The note with it: read-out: EC50 in the plasB-lux assay, NR = non-responsive.

A further data set addresses T2, LasR T75V/Y93F (Pseudomonas aeruginosa, UniProt P25084, T75V/Y93F).
T2 sequence (P25084 1-239 T75V/Y93F): T1 sequence (P25084 1-239 A127W) with T75V, Y93F, W127A
Put plainly: E. coli lasB-lux reporter assay, LasR T75V/Y93F. The format is cell-based. The note with it: read-out: EC50 in the plasB-lux assay; LasR T75V/Y93F.

In the next data set the test system is pyocyanin production. The note with it: cited from earlier work.
The target of the next data set is T3, WT LasR LBD (Pseudomonas aeruginosa, UniProt P25084).
T3 sequence (P25084 1-173 limits assumed): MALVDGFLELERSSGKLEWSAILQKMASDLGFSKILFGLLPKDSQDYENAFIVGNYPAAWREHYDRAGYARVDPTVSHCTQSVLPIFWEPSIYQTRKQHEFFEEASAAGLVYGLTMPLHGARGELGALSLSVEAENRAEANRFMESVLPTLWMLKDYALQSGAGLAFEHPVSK
In words: Protein solubility assay, WT LasR LBD produced in E. coli. It is filed as cell-based. The note with it: induction at 25°C; 10 μM compound. In short, it runs like this:
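E. coli BL21(DE3) with plasmid-borne 6xHis-WT LasR LBD were grown overnight, diluted 1:500 in LB with ampicillin and grown to OD600 0.5. Cells were induced with 1 mM IPTG plus test compound at 10 μM final, then shaken 4 h at 25°C or 37°C. Whole-cell lysate and soluble fractions were compared by band intensity. Fraction soluble = soluble band / whole-cell lysate band.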

A further data set has as its system LasR. The conditions noted are these: cited from earlier work.
The target in the next data set is T4, LasR T75V (Pseudomonas aeruginosa, UniProt P25084, T75V).
T4 sequence (P25084 1-239 T75V): T1 sequence (P25084 1-239 A127W) with T75V, W127A
Put plainly: E. coli lasB-lux reporter assay, LasR T75V. The format is cell-based. The note with it: read-out: EC50 in the plasB-lux assay; LasR T75V; NR = non-responsive. A general note: Reporter assays use an easily measured gene product as a stand-in for the process of interest.

The target in a further data set is T5, LasR Y93F/A127W (Pseudomonas aeruginosa, UniProt P25084, A127W/Y93F).
T5 sequence (P25084 1-239 Y93F/A127W): T1 sequence (P25084 1-239 A127W) with Y93F
In words: E. coli lasB-lux reporter assay, LasR Y93F/A127W. The conditions noted are these: read-out: EC50 in the plasB-lux assay; LasR Y93F/A127W; NR = non-responsive. It is filed as cell-based.

For the next data set, the target named is T6, LasR T75V/Y93F/A127W (Pseudomonas aeruginosa, UniProt P25084, A127W/T75V/Y93F).
T6 sequence (P25084 1-239 T75V/Y93F/A127W): T1 sequence (P25084 1-239 A127W) with T75V, Y93F
In words: E. coli lasB-lux reporter assay, LasR T75V/Y93F/A127W. It is filed as cell-based. The conditions noted are these: read-out: EC50 in the plasB-lux assay; LasR T75V/Y93F/A127W; NR = non-responsive.

Another data set deals with T7, LasR Y93F (Pseudomonas aeruginosa, UniProt P25084, Y93F).
T7 sequence (P25084 1-239 Y93F): T1 sequence (P25084 1-239 A127W) with Y93F, W127A
Put plainly: E. coli lasB-lux reporter assay, LasR Y93F. It is filed as cell-based. The note with it: read-out: EC50 in the plasB-lux assay; LasR Y93F; NR = non-responsive.

The next data set has as its system luciferase. In words: Off-target inhibition of luciferase in the E. coli lasB-lux reporter strain. The format is cell-based. The conditions noted are these: high concentrations (>10 μM).

Positions count from the first letter of the chain named. pEC50: −log10 of the molar value.

As a reminder, the pEC50 is the negative decadic logarithm of the EC50, by convention in mol/L. Turning to “meta-bromo-thiolactone [mBTL, reference compound]”, the pEC50 on LasR A127W is 7.22; on LasR T75V/Y93F, 8.00; on LasR T75V, 8.22; on LasR Y93F/A127W, 8.05; on LasR T75V/Y93F/A127W, 8.00; at LasR Y93F it was 8.00. Also, in the data set with pyocyanin production, the effect on pyocyanin entry is recorded as “inhibiting pyocyanin”. In addition, the “soluble WT LasR LBD” value at WT LasR LBD is listed as “yielded soluble WT LasR LBD”. The “activity on LasR” value in the data set with LasR is “is a LasR agonist”. Further, the “off-target inhibition of luciferase” value in the data set on luciferase is given as “caused off-target inhibition of luciferase”.
